The results in this text go back to PubChem BioAssay.

Each structure is given as a SMILES string. Active and inactive are the calls of the source.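 The calls were made as follows, unless noted: active = inhibition above 20% together with a positive visual image hit; inconclusive = visual image hit but inhibition not above 20%; inactive = no visual image hit.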

Assay [1] is described as follows: inhibitors of TNFa-induced NFkB p65 translocation, primary screen, imaging, HUVEC, MLSMR starter and 10KST1 sets (AID 438).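 Also: compound added about 3h40 before a 20 min TNFalpha stimulation.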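 As to inhibition: signal is the nuclear over cytoplasmic p65 intensity ratio per well.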 Conditions: HUVEC TNFa-induced p65 nuclear translocation; cell count: measured here: nuclei count (cytotoxicity indicator), at 2.08 µM; inhibition: at 2 µM, stronger effect = higher value, 0% TNFa-plus-vehicle, 100% no-TNFa wells.
Assay [2] can be described thus: endothelial E-selectin expression blockers – imaging, HUVEC, immunofluorescence, MLSMR starter and 10KST1 sets, primary screen (AID 487;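 active = visually confirmed hit in the image check and inhibition above 20%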;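 as to inhibition: signal is fraction of cell area covered by stained E-selectin grains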;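 as to nuclei count: 100% = median nuclei count of all wells on the same plate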). Conditions: HUVEC TNFalpha-induced E-selectin immunofluorescence imaging, at 2 µM; inhibition: stronger effect = higher value; nuclei count: measured here: cell number, toxicity.
Assay [3] can be described thus: Primary imaging screen for DUSP6 inhibitors that restore phospho-Erk in transfected HeLa cells, chemical complementation (AID 609;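 active = compounds giving at least 50% inhibition in the cell-based MKP-3 phosphatase rescue imaging test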;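 as to inhibition: phospho-Erk level distribution per well compared with pooled transfected vehicle control wells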). Conditions: HeLa MKP-3 transfected, phospho-Erk imaging KS statistic, at 10 µM, cells stimulated with TPA for 15 min.
The target in assay [4] is Dual specificity protein phosphatase 6 (Homo sapiens) (UniProt Q16828). Described as above. Conditions: HeLa MKP-3 transfected, phospho-Erk imaging KS statistic; at 10 µM; stronger effect = higher value; cells stimulated with TPA for 15 min.
Assay [5] addresses Voltage-gated potassium channel subunit beta-2 (Rattus norvegicus) (UniProt P62483). The assay can be described thus: inhibitors of rat Kvbeta2 reductase activity – biochemical, NADPH fluorescence, primary screen (AID 622;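 active = fluorescence slope higher than the sample average by over 3 SD, cut at about -0.22 in these data, passing the limit was not always enough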;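 also: slope of raw intensity against log time taken from 70 to 1610 s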). Conditions: recombinant KvBeta, 4-cyanobenzaldehyde reduction, at 10 µM, stronger effect = higher value.
Assay [6] shares this target. Briefly: enhancers of rat Kvbeta2 NADPH turnover – biochemical, NADPH fluorescence, primary screen (AID 623;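 active = NADPH fluorescence slope more negative than the mean of all samples by about 3 SD, 99.7% confidence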;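 also: fluorescence intensity change per second fitted from 20 to 320 s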). Conditions: Recombinant KvBeta, NADPH fluorescence decrease slope, 10 min; at 10 µM; stronger effect = lower value.
In assay [7] the target is Alpha-2C adrenergic receptor (Homo sapiens) (UniProt P18825). Briefly: compounds altering alpha2C-coupled GIRK flux – cell-based, HEK293 alpha2C/GIRK1/2, thallium flux, primary screen (AID 624;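 active = fluorescence slope after compound addition differing from the mean of all screened samples at 99.7% confidence, in either direction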;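 also: slope of fluorescence ratio to pre-addition baseline per second over 15 to 24 s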). Conditions: thallium flux BTC fluorescence, at 10 µM, actives lie on both sides.
Assay [8] is described as follows: inhibitors of larval lipid processing in zebrafish, primary screen, whole organism, PED6 fluorescence, gall bladder and intestine (AID 686;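 active = a full or partial loss of lipid-probe fluorescence in the fish gall bladder, intestine or both, judged by eye; inactive = no fluorescence loss, or compound toxic to the fish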;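 also: larvae 5 to 7 days old with five fish per well; signal comes from phospholipase A2 cleavage of quenched PED6 carried via bile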). Conditions: Zebrafish larvae PED6 lipid processing, fluorescence scoring; screened at 20 µM (by protocol). The method in brief: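 system = live zebrafish larvae aged 5-7 days, whole organism | probe or stimulus = ingested quenched lipid PED6 at 100 nM | doses = 20 µM single dose | timing = overnight exposure | detection = fluorescence microscopy with visual scoring of gall bladder and intestine | read-out = visual per-well fluorescence inhibition score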

Assay [9] can be described thus: loss of swimming-algae plug formation – whole organism, Chlamydomonas reinhardtii, WT vs cilia-less mutant, absorbance, 96-well, primary screen (AID 463189;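 active = inhibition at or above 50% relative to wild type and mutant plate controls; inactive = inhibition below 50%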;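 also: 0% = wild type cc124 cells in DMSO and 100% = ciliumless bld1 mutant cells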). Conditions: Chlamydomonas reinhardtii gravitaxis, OD600 absorbance, 2 days; at 10 µM; stronger effect = higher value.
Setting [10] is: measured here: cell density z-score.
[11] abbreviates: measured here: nuclear c-Myc green intensity z-score.
The mark [12] stands for this setting: measured here: nuclear pErk red intensity z-score, stronger effect = higher value.

Sequence of Dual specificity protein phosphatase 6 (Homo sapiens) (Q16828 whole entry, looked up): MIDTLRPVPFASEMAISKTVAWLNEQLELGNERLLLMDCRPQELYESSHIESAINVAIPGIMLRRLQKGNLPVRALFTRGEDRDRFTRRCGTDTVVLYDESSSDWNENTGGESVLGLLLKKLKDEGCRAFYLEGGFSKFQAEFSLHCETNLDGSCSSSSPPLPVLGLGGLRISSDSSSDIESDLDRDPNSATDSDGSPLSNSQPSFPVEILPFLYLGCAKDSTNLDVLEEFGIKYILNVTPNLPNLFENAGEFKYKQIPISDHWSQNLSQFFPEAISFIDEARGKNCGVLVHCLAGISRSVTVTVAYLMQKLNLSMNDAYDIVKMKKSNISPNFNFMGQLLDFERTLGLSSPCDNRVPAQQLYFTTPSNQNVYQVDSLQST
Sequence of Voltage-gated potassium channel subunit beta-2 (Rattus norvegicus) (P62483 whole entry, looked up): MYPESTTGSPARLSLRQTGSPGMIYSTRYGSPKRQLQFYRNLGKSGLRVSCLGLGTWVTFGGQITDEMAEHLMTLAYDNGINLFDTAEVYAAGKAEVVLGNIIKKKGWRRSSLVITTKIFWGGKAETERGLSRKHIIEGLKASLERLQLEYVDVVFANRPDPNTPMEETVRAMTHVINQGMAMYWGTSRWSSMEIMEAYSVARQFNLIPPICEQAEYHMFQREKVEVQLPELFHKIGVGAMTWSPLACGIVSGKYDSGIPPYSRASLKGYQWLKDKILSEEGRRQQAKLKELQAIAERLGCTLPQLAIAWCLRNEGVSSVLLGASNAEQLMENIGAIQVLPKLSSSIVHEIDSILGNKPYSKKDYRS
Sequence of Alpha-2C adrenergic receptor (Homo sapiens) (P18825 whole entry, looked up): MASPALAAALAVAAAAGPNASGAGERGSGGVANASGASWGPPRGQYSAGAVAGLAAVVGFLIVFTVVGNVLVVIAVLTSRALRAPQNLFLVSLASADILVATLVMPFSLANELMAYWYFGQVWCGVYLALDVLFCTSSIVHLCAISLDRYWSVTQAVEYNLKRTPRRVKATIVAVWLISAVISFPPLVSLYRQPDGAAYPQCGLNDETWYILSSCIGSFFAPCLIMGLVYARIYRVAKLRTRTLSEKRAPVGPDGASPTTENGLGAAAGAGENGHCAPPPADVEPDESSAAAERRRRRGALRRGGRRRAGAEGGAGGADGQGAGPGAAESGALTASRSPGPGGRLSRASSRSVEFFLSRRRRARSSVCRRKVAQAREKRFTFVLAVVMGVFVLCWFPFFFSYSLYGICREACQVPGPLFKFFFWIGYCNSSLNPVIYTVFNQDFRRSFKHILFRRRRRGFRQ

Broadly, the inhibition is the relative decrease from the control value, in per cent. As to `Nc1c(Br)cc2oc(-c3ccccc3)nc2c1Br`, the cell count in assay [1] was found to be 539. The inhibition in assay [1] was -3.4% (inactive); in assay [2], -23.5% (inactive); in [4], 6.51% (inactive); in assay [9], -9.35% (inactive). Further, the nuclei count in assay [2] was 119%. The z-score is -0.358 in [3] (setting [10]), -0.383 in [3] (setting [11]) and -0.387 in [3] (setting [12]). The fluorescence slope in [5] was -0.482 (inactive). In addition, the NADPH fluorescence slope in assay [6] is -6.5e-05 (inactive). Further, in [7], the slope was 0.00567 (inactive). In assay [8], the result was inactive.
Regarding `O=C1c2ccccc2C(=O)N1CCN1CCc2ccccc21`, in assay [1], the cell count worked out at 404. Also, the inhibition was -3.1% (inactive) in assay [1], -131% (inactive) in assay [2], 13.2% (inactive) in [4] and -3.59% (inactive) in assay [9]. Further, the nuclei count in assay [2] came out at 166%. Further, the values for the z-score in [3] (setting [10]), in [3] (setting [11]) and in assay [3] (setting [12]) were 0.756, -0.637 and -0.565, respectively. Further, the fluorescence slope in assay [5] was -0.394 (inactive). Moreover, the NADPH fluorescence slope in assay [6] is -5.6e-05 (inactive). Further, in assay [7], the slope was 0.00539 (inactive). In addition, the result in assay [8] was inactive.
Take `COc1cccc(OC)c1-c1nn2c(-c3ccccc3Cl)nnc2s1`: the cell count in assay [1] was 611. The inhibition in assay [1] was -4.2% (inactive); in [2], -50.2% (inactive); in assay [4], -6.06% (inactive); in assay [9], 101% (active). This compound also yielded a nuclei count in assay [2] of 159%. For the same compound, the values for the z-score in assay [3] (setting [10]), in assay [3] (setting [11]) and in assay [3] (setting [12]) were 1.55, -0.0979 and -0.298, respectively. Further, the fluorescence slope in [5] was -0.444 (inactive). In assay [6], the NADPH fluorescence slope was -0.000105 (inactive). In addition, in assay [7], the slope is 0.00355 (inactive). In addition, the result in assay [8] was inactive.
With `CC(=O)OC12CC3CC(C1)C(=NO)C(C3)C2`, the cell count in assay [1] was determined as 541. Moreover, the inhibition in assay [1] was -10.2% (inactive); in assay [2], -145% (inactive); in assay [4], 33.7% (inactive); in assay [9], 39.2% (inactive). The compound also came in with a nuclei count in assay [2] of 127%. Besides, the z-score in [3] (setting [10]) was 1.34; in [3] (setting [11]) it was -0.992; in [3] (setting [12]), -0.795. In addition, in [5], the fluorescence slope is -0.512 (inactive). Moreover, the NADPH fluorescence slope in assay [6] was -2.1e-05 (inactive). Further, the slope in [7] is 0.00472 (inactive). The compound was classed as inactive in assay [8].
For `O=C(O)CC(C(=O)OCC1CCCO1)N1CCOCC1` (configuration not stated), in [1], the cell count is 526. For the same compound, the inhibition in assay [1] was -5.8% (inactive); in assay [2], -141% (inactive); in assay [4] it was 10.5% (inactive); in [9], -1.05% (inactive). This compound registered a nuclei count in [2] of 145%. For the same compound, the figures for the z-score in [3] (setting [10]), in assay [3] (setting [11]) and in [3] (setting [12]) were 0.582, -0.928 and -1.26, respectively. Further, the fluorescence slope in [5] is -0.518 (inactive). Also, in [6], the NADPH fluorescence slope is -4.1e-05 (inactive). In [7], the slope was 0.00538 (inactive). In [8], the result was inactive.
Regarding `COc1ccc(OC(=O)c2cc3ccccc3o2)cc1`, in assay [1], the cell count worked out at 610. In addition, the inhibition was -1.1% (inactive) in [1], 77.3% (active) in [2], -9.66% (inactive) in [4] and -0.854% (inactive) in [9]. Also, the nuclei count in assay [2] was found to be 142%. The z-score is -0.358 in assay [3] (setting [10]), -0.13 in assay [3] (setting [11]) and -0.531 in assay [3] (setting [12]). Also, in assay [5], the fluorescence slope was -0.377 (inactive). Moreover, the NADPH fluorescence slope in assay [6] is -3.8e-05 (inactive). Besides, the slope in assay [7] is 0.0058 (inactive). In assay [8], the call was inactive.
On to `CCOC(=O)CC1=C(C(=O)OCC)C(c2cc(OC)c(OC)cc2OC)C(C#N)=C(N)O1` (configuration not stated), for which the cell count in [1] came out at 433. Besides, the inhibition in assay [1] was -10% (inactive); in assay [2], -66.1% (inactive); in [4], -8.27% (inactive); in assay [9], 15.6% (inactive). The compound also showed a nuclei count in assay [2] of 106%. Moreover, the z-score in assay [3] (setting [10]) was 1.93; in [3] (setting [11]) it was -1.51; in assay [3] (setting [12]), -0.137. Besides, the fluorescence slope in assay [5] is -0.345 (inactive). In assay [6], the NADPH fluorescence slope was 6.8e-06 (inactive). Further, the slope in assay [7] was 0.00515 (inactive). In addition, the compound was called inactive in assay [8].
With `CSc1nc(NC(C)=O)nc(C)c1Cl`, the cell count in assay [1] stood at 555. Also, the inhibition in assay [1] is 1.9% (inactive); in [2], 33.2% (inactive); in [4], 1.48% (inactive); in assay [9], 37.7% (inactive). Also, in [2], the nuclei count is 97.7%. Further, the z-score was -0.722 in assay [3] (setting [10]), 0.648 in assay [3] (setting [11]) and -0.574 in [3] (setting [12]). Further, the fluorescence slope in assay [5] is -0.343 (inactive). In addition, in assay [6], the NADPH fluorescence slope is -7.4e-06 (inactive). The slope in assay [7] was 0.00457 (inactive). In assay [8], the outcome was inactive.
As to `CCOC(=O)c1cc(C)n(-c2ccc(OC)c(OC)c2)c1C`, the cell count in assay [1] is 530. Further, the inhibition was -8.1% (inactive) in assay [1], -25.1% (inactive) in assay [2], 5.57% (inactive) in assay [4] and -0.885% (inactive) in assay [9]. The nuclei count in assay [2] was determined as 122%. The z-score in assay [3] (setting [10]) was 1.68; in assay [3] (setting [11]), -2.38; in assay [3] (setting [12]) it was -0.201. Moreover, the fluorescence slope in [5] is -0.516 (inactive). Besides, the NADPH fluorescence slope in assay [6] was -0.000114 (inactive). The slope in assay [7] is 0.00418 (inactive). The call in assay [8] was inactive.
